# TPT1 inh: inhibitors of Candida albicans tRNA 2'-phosphotransferase TPT1 | inhibition, % at 5 µM | recombinant caTPT1, FP RNA substrate dephosphorylation | 300,000 tested, 0.81% active;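 active = inhibition above the mean of all tested compounds plus 3 SD, set per screening campaign, cut at about 24% in these data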;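 note: plate controls were DMSO alone for no effect and ferristatin control at 100 nM for full effect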
# CSN inh: inhibitors of human CSN-mediated cullin deneddylation. Purified CSN, SCF-Nedd8-OG deneddylation, fluorescence polarization. AID 651999. 360,000 tested, 0.38% active. inhibition, % at 12.5 µM;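 active = pattern-corrected inhibition above about 35%, with an unprinted fluorescence ratio check between 0.5 and 1.5, limit read from the data, passing the limit was not always enough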;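 note: 0% = enzyme with substrate and 100% = substrate without enzyme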
# Target sequence (Q92905 whole entry, looked up, one chain of several): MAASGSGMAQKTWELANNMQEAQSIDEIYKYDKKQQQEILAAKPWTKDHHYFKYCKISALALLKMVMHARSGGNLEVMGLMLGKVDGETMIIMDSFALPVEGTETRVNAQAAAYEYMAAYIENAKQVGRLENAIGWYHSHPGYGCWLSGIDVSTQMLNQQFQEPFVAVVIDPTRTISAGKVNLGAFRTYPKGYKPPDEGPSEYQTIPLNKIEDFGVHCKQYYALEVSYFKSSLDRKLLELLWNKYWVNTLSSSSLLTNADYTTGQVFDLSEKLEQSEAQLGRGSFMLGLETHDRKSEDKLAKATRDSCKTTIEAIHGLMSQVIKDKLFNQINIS
#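 assay system = purified human Csn5 enzyme expressed in HEK293T cells | amount = 0.24 nM enzyme | buffer or medium = Tris/NaCl/DTT buffer, pH 7.5 | reagent = 10 nM SCFSkp2-Nedd8OG | compound = one concentration, 12.5 µM, 0.25% DMSO | times = 90 min reaction at room temperature | signal = FP | read-out basis = % inhibition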
# Rpn11 inh: Rpn11 (human) deubiquitinase inhibition; O00487; 360,000 tested, 0.59% active; calls only at 20 µM; human 26S proteasome, Ub4-pepOG fluorescence polarization; 20S core pre-blocked with epoxomicin; AID 588493;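 active = inhibition at 20 µM, scaled to each plate's controls, above about 33%, limit read from the data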
# Target sequence (O00487 whole entry, looked up): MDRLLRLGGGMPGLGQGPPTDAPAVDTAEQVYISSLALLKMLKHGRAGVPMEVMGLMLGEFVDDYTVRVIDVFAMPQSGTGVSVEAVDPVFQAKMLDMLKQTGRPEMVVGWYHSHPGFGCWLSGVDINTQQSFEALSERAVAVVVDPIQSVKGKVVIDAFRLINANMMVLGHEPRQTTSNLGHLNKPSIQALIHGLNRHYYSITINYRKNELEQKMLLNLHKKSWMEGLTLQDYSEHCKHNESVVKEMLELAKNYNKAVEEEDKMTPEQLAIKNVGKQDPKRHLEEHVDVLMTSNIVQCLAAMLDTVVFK
# CRFBP-R2 agonist: agonists of human CRF-binding protein/CRF-R2 receptor complex; HEK293 CRF-R2/CRF-BP, calcium dye fluorescence (FLIPR); percent of saturating CRF peptide response; activation, % at 13.2 µM; 350,000 tested, 0.46% active;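 active = activation of at least 50%, plus an integration ratio under a set limit after plate pattern correction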;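 note: plate controls were neutral control wells without compound for no effect and CRF at EC100 for full effect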
# CRFR2-BP antag: antagonists of CRF-binding protein/CRF-R2 receptor complex. AID 588475. 350,000 tested, 0.59% active. HEK293 CRF-R2/CRF-BP, CRF-induced calcium fluorescence. inhibition, % at 11.8 µM;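 active = inhibition of the ligand-induced calcium signal above about 50% at the single tested concentration, limit read from the data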
# HNF4A DNA FP: change in binding of human HNF4 alpha to DNA | P41235 | activity change, % at 10 µM | HNF4a-FITC DNA binding, fluorescence polarization, 1 h | 360,000 tested, 0.3% active; in the data active = activity change above about 30%, passing the limit was not always enough
# An asterisk follows results filed as active; i = inactive; nt = no result given; + = active, no number. Compounds with a hit are over-represented: about 2.3% of the library has one in this group of screens.
SMILES,TPT1 inh,CSN inh,Rpn11 inh,CRFBP-R2 agonist,CRFR2-BP antag,HNF4A DNA FP
Cc1cc(-c2ccccc2)nc(Nc2nc3c(C)cccc3c(=O)[nH]2)n1,nt,13.7,i,-1.1,1.9,52.6*
CN(C)CCN(C(=O)c1cccc(Cl)c1)c1nc2c(Cl)cccc2s1,-4.3,4.0,i,-0.8,-14.1,-4.1
O=Cc1ccc(-n2nncc2-c2ccc([N+](=O)[O-])cc2)cc1,-1.7,-3.1,i,-0.1,14.8,-1.5
CC1(c2nnnn2-c2ccc3c(c2)OCCO3)CCC(=O)N1CCCn1ccnc1 (stereo not given),nt,102.3*,nt,nt,nt,-0.7
CCOc1ccccc1NC(=O)Nc1c(C)n(-c2ccccc2)c(=O)n1C,-1.1,-1.2,i,-0.7,6.9,0.4
CN(C)c1ccc(-n2cccc2/C=C/[N+](=O)[O-])cc1,-2.9,-5.3,i,-0.6,-12.9,6.4
CC[n+]1c(/C=C(\C)OC)sc2ccccc21,nt,-4.7,i,-1.0,-43.7,3.9
CC(=O)Nc1sc(/C(C#N)=C/c2ccc(Cl)c(Cl)c2)nc1-c1ccc(C)cc1,nt,-63.4,nt,280.7*,-319.6,26.4
C=CCCC(=O)N1C[C@@H](CO)[C@@H](NC)C[C@H]1c1ccccc1Br,nt,106.5*,i,nt,nt,0.1
O=C(NCCCO)C(=O)Nc1cc2c3c(c1)CCN3C(=O)CC2,1.2,-1.8,i,-0.8,78.0*,-1.7
COc1cccc(/C=C2\SC(=S)N(N3C(=O)CCCC3=O)C2=O)c1,-2.4,0.5,i,-1.1,1.1,0.7
Cc1nc2nc(SCC(=O)NCCCN3CCCCCC3)nn2c(C)c1Cc1ccccc1,-2.2,88.0*,i,0.6,5.6,68.3*
Cc1ccc(S(=O)(=O)N2[C@@H](c3ccc(Br)cc3)C(C(=O)O)=CC[C@H]2c2cccc(C)c2)cc1,nt,4.6,i,-2.4,85.6*,-6.0
Cc1cc(N=NC(=O)c2ccccc2O)c2ccccc2c1O,-0.5,-1.1,i,25.9,50.8*,2.6
CSc1nc(-c2ccccc2)cc(C(F)(F)F)c1C#N,-1.6,0.6,i,2.9,-9.0,2.6
Cn1c(CCN2CCCCC2)nc2cc(NC(=O)COc3ccccc3)ccc21,1.6,-3.5,i,0.9,-3.6,-0.8
COCCn1c(=N)c(C(=O)NCc2ccco2)cc2c(=O)n3cc(C)ccc3nc21,-8.0,-14.3,i,10.7,83.6*,-2.3
O=C(NCc1ccncc1)c1cc(F)c(F)cc1Cl,0.1,-1.4,i,-0.2,59.7*,-0.6
CN(C)c1ccc(C(=O)OCC(=O)Nc2ccc(S(N)(=O)=O)cc2)cc1,0.8,76.0,i,7.7,54.5*,3.0
COc1cc2[nH]c3c(=O)n4c(nc3c2cc1OC)SCCC4,-2.7,-5.3,i,44.1,93.0*,0.2
CCCCCCCCC(=O)c1c(OC)oc(C=O)cc1=O,nt,68.2*,nt,4.3,-10.2,91.9
COC(=O)C1=C(O)/C(=C\c2ccc(CNC(=O)C(=O)Nc3ccc(C)cc3)o2)N=C1C,-4.2,35.6*,i,7.6,3.7,0.4
CCOC(=O)C1=C(CSc2nc(-c3ccccc3)ccc2C#N)OC(N)=C(C#N)C1c1ccc(OC)cc1 (stereo not given),22.7,20.2,nt,50.3*,-87.6,39.3*
C[C@@]12CC(=O)NC1N(C(=O)c1cccc(C(F)(F)F)c1)C(c1ccccc1OC(=O)c1cccc(C(F)(F)F)c1)C2 (stereo not given in full),-4.6,-2.8,i,3.0,-21.3,1.0
COc1ccc(C)cc1NCc1cccc(OC)c1OC,-6.2,-0.1,i,-3.1,78.4*,0.0
SMILES,TPT1 inh,CSN inh,Rpn11 inh,CRFBP-R2 agonist,CRFR2-BP antag,HNF4A DNA FP
CCCOc1ccccc1NC(=O)CC1Nc2ccccc2NC1=O (stereo not given),12.6,1.8,i,3.4,-16.1,6.0
COc1ccc(CNC(=S)Nc2cccc(C)c2C)cc1,1.3,-0.3,i,-1.2,51.6*,4.7
COc1ccc(-c2ccc3c(=O)cc(-c4ccsc4)oc3c2)cn1,nt,104.4*,nt,7.7,3.7,62.8*
Cc1cccc(C)c1NC(=O)/C(C#N)=C/c1ccsc1,3.2,1.9,i,0.7,-79.5,-0.6
O=C(C[C@@H]1C=C[C@H](NC(=O)Cc2ccccn2)[C@@H](CO)O1)NCCc1ccccc1,nt,-4.4,nt,nt,nt,-0.1
COc1cc(C=C2C(=O)OC(c3ccccc3)OC2=O)cc(Br)c1O (stereo not given),-7.0,-1.9,i,0.2,-1.4,-6.1
O=[N+]([O-])c1cc(-c2ccccc2)cc([N+](=O)[O-])c1O,nt,-4.6,i,1.0,64.7*,4.1
O=C(OCC#Cc1c(COC(=O)c2ccccc2)nnn1Cc1ccccc1)c1ccccc1,2.7,-4.6,i,4.8,6.5,-1.2
COc1ccc(-c2nsc3c(N4CCCCC4C)ncnc23)cc1 (stereo not given),-2.0,-8.6,i,5.7,-10.9,-1.8
COc1cccc2sc3cc(C#Cc4ccccn4)ccc3c(=O)c12,nt,1.4,i,0.9,-4.9,-4.1
COc1ccc(C(=O)Cc2ccc(F)cc2)c(OC)c1,0.9,-13.7,i,-1.3,35.3,2.1
CCOC(=O)c1ccc(-n2cnc(-c3ccc([N+](=O)[O-])cc3)c2)cc1,nt,5.2,i,nt,nt,16.6
COc1ccc(NC(=S)N(CCN(C)C)C(C)c2ccncc2)cc1Cl (stereo not given),0.5,2.6,i,-1.7,11.5,43.5*
O=C1/C(=N\S(=O)(=O)c2cccs2)C([n+]2cccc(Cc3ccccc3)c2)=C([O-])c2ccccc21,-73.8,-17.0,i,62.3*,-62.3,2.2
CCN(CC)C(=O)c1c[nH]c2ccc(S(=O)(=O)Nc3cc(C)cc(C)c3)cc2c1=O,-5.0,-3.7,i,125.4*,-106.2,0.0
O=C1CCC(C(=O)N2CCOCC2)CN1Cc1cccc(C(F)(F)F)c1 (stereo not given),1.1,-4.6,i,-0.8,11.3,1.1
Cc1ccc([C@H]2C(C(=O)O)=CC[C@@H](c3ccc(C)cc3)N2S(=O)(=O)c2ccc(C)cc2)cc1,nt,0.8,i,-0.9,94.0*,-0.9
CCCCn1c(-c2csc(CC)c2)n[nH]c1=S,0.2,-5.3,i,-1.3,16.2,0.7
C=CCN(CC=C)C(=S)NC(=O)c1ccc([N+](=O)[O-])cc1,3.8,-11.3,i,2.0,6.1,1.6
O=c1cc(-c2ccc(F)cc2)oc2ccccc12,-0.2,-2.0,i,-1.2,98.9*,-0.8

# Bioassay records as filed in PubChem BioAssay.
